Data on 32 compounds can be found in ChEMBL document CHEMBL1681687, “Discovery of muscarinic acetylcholine receptor antagonist and beta 2 adrenoceptor agonist (MABA) dual pharmacology molecules” (Bioorg Med Chem Lett, 2011).

For experiment [1], the target named is Muscarinic acetylcholine receptor M3 (Homo sapiens, UniProt P20309). Description: Displacement of [3H]-N-methyl-scopolamine from human muscarinic M3 receptor after 6 hrs by cell based assay. The method in brief:
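Human M3 receptor-expressing cell membranes incubated up to 6 h at 37 °C with 1 nM [3H]N-methyl-scopolamine and serial dilutions of compound. Buffer 10 mM Hepes, 100 mM NaCl, 10 mM MgCl2, pH 7.4 at 37 °C. IC50 from displacement converted to Ki by Cheng–Prusoff.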

For experiment [2], the target named is T1, Beta-2 adrenergic receptor (Homo sapiens, UniProt P07550). Description: Displacement of [3H]-dihydroalprenolol from human beta2-adrenoceptor expressed in HEK cells after 4 hrs. Type of experiment: cell-based, HEK293.
T1 sequence (P07550 whole entry): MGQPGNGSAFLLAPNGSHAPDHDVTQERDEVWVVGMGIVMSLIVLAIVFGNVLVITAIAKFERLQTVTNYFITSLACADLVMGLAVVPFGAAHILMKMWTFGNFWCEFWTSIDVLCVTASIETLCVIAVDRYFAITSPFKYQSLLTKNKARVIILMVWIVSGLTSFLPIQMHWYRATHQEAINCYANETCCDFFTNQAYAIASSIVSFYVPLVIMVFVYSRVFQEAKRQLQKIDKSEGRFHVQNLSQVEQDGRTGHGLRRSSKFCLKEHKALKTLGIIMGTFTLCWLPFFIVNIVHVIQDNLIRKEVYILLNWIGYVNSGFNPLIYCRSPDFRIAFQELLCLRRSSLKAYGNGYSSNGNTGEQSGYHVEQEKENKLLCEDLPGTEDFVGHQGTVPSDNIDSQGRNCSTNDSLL
Experiment [3] addresses T1, Beta-2 adrenergic receptor. As to the kind of experiment: Agonist activity at human beta2-adrenoceptor expressed in HEK cells assessed as increase of cAMP level after 10 mins by radioimmunoassay. Format: functional, cell-based, HEK293.

Chain of Muscarinic acetylcholine receptor M3 (P20309 whole entry): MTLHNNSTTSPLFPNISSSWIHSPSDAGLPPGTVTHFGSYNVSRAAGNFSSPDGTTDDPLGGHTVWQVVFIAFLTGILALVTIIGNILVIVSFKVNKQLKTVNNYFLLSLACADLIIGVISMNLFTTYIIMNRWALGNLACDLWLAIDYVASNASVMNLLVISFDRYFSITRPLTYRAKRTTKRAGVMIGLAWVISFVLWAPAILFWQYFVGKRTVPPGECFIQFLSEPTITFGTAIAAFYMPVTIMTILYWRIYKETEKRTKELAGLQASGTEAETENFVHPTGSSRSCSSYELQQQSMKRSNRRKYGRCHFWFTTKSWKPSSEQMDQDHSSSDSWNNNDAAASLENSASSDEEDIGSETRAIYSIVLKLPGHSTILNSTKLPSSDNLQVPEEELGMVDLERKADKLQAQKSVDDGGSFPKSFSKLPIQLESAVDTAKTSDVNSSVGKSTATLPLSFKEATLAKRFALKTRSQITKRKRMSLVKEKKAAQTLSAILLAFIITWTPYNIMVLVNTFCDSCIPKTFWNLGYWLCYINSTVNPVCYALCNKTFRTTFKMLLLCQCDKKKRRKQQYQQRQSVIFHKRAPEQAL

In experiment [1], `O=C(Nc1ccccc1-c1ccccc1)OC1CCNCC1` returned an inhibitory constant (Ki) of 46 nM.

Take `CN1CCC(OC(=O)Nc2ccccc2-c2ccccc2)CC1`: the affinity in experiment [1], expressed as Ki, was 22 nM.

In turn, `CCN1CCC(OC(=O)Nc2ccccc2-c2ccccc2)CC1` gave a Ki in experiment [1] of 55 nM.

Take `CCCN1CCC(OC(=O)Nc2ccccc2-c2ccccc2)CC1`: the affinity in experiment [1], expressed as Ki, was 77 nM.

`CCCCN1CCC(OC(=O)Nc2ccccc2-c2ccccc2)CC1`: in experiment [1], affinity was put at a Ki of 17 nM.

In experiment [1], `CCCCCN1CCC(OC(=O)Nc2ccccc2-c2ccccc2)CC1` registered an inhibition constant (Ki) of 14 nM.

In experiment [1], `CCCCCCN1CCC(OC(=O)Nc2ccccc2-c2ccccc2)CC1` showed a Ki of 4.8 nM.

In experiment [1], `CCCCCCCN1CCC(OC(=O)Nc2ccccc2-c2ccccc2)CC1` showed an inhibition constant (Ki) of 5.1 nM.

With `CCCCCCCCN1CCC(OC(=O)Nc2ccccc2-c2ccccc2)CC1`, the Ki in experiment [1] is 7 nM.

Compound `CCCCCCCCCN1CCC(OC(=O)Nc2ccccc2-c2ccccc2)CC1` showed a Ki in experiment [1] of 9.5 nM.

As for `CCCCCCCCCCN1CCC(OC(=O)Nc2ccccc2-c2ccccc2)CC1`, in experiment [1], the affinity corresponds to a Ki of 25 nM.

In experiment [1], `CCCCCCCCCCCN1CCC(OC(=O)Nc2ccccc2-c2ccccc2)CC1` gave an inhibition constant (Ki) of 48 nM.

Compound `NCCN1CCC(OC(=O)Nc2ccccc2-c2ccccc2)CC1` returned a Ki in experiment [1] of 50 nM.

For the compound `NCCCN1CCC(OC(=O)Nc2ccccc2-c2ccccc2)CC1`, the Ki in experiment [1] stood at 67 nM.

Compound `NCCCCN1CCC(OC(=O)Nc2ccccc2-c2ccccc2)CC1` gave an inhibitory constant (Ki) in experiment [1] of 84 nM.

Take `NCCCCCN1CCC(OC(=O)Nc2ccccc2-c2ccccc2)CC1`: the inhibition constant (Ki) in experiment [1] was found to be 98 nM.

For the compound `NCCCCCCN1CCC(OC(=O)Nc2ccccc2-c2ccccc2)CC1`, the Ki in experiment [1] amounted to 19 nM.

`NCCCCCCCN1CCC(OC(=O)Nc2ccccc2-c2ccccc2)CC1` had an inhibition constant (Ki) in experiment [1] of 0.53 nM.

With `NCCCCCCCCN1CCC(OC(=O)Nc2ccccc2-c2ccccc2)CC1`, the Ki in experiment [1] is 1.8 nM.

For the compound `NCCCCCCCCCN1CCC(OC(=O)Nc2ccccc2-c2ccccc2)CC1`, the affinity in experiment [1] corresponds to a Ki of 0.75 nM.

Consider `NCCCCCCCCCCN1CCC(OC(=O)Nc2ccccc2-c2ccccc2)CC1`, for which affinity in experiment [1] was put at a Ki of 1.6 nM.

Turning to `NCCCCCCCCCCCN1CCC(OC(=O)Nc2ccccc2-c2ccccc2)CC1`, the Ki in experiment [1] was 2.5 nM.

As to `NCCCCCCCCCCCCN1CCC(OC(=O)Nc2ccccc2-c2ccccc2)CC1`, the affinity in experiment [1] corresponds to a Ki of 2.6 nM.

For the compound `O=C(Nc1ccccc1-c1ccccc1)OC1CCN(CCCNC[C@H](O)c2ccc(O)c3[nH]c(=O)ccc23)CC1`, the Ki in experiment [1] is 28 nM; in experiment [2], 19 nM. Besides, the EC50 in experiment [3] is 1.3 nM.

In the case of `O=C(Nc1ccccc1-c1ccccc1)OC1CCN(CCCCCCCNC[C@H](O)c2ccc(O)c3[nH]c(=O)ccc23)CC1`, the Ki came out at 0.74 nM in experiment [1] and 10 nM in experiment [2]. The concentration giving a half-maximal response (EC50) in experiment [3] worked out at 1.1 nM.

Regarding `O=C(Nc1ccccc1-c1ccccc1)OC1CCN(CCCCCCCCNC[C@H](O)c2ccc(O)c3[nH]c(=O)ccc23)CC1`, the figures for the Ki in experiment [1] and in experiment [2] were 0.32 nM and 3.4 nM, respectively. In addition, the EC50 in experiment [3] came out at 0.32 nM.

In the case of `O=CNc1cc([C@@H](O)CNCCCCCCCCCN2CCC(OC(=O)Nc3ccccc3-c3ccccc3)CC2)ccc1O`, the inhibitory constant (Ki) in experiment [1] came to 0.14 nM; in experiment [2], 21 nM. Moreover, the EC50 in experiment [3] is 2.6 nM.

As for `O=C(Nc1ccccc1-c1ccccc1)OC1CCN(CCCCCCCCCNC[C@H](O)c2ccc(O)c(CO)c2)CC1`, the inhibition constant (Ki) in experiment [1] is 0.14 nM; in experiment [2], 61 nM. The EC50 in experiment [3] amounted to 14 nM.

Take `NC(=O)C(c1ccccc1)(c1ccccc1)[C@@H]1CCN(CCCCCCCCCNCC(O)c2ccc(O)c3[nH]c(=O)ccc23)C1` (stereo not given in full): the inhibitory constant (Ki) in experiment [1] is 32 nM; in experiment [2], 60 nM. Also, the EC50 in experiment [3] came out at 3.3 nM.

Turning to `O=C(Nc1ccccc1-c1ccccc1)NC1CCN(CCCCCCCCCNCC(O)c2ccc(O)c3[nH]c(=O)ccc23)CC1` (stereo not given), the inhibition constant Ki in experiment [1] was 7.5 nM; in experiment [2], 115 nM. In addition, in experiment [3], the concentration giving a half-maximal response (EC50) worked out at 8.4 nM.

As to `O=C(Nc1ccccc1-c1ccccc1)O[C@H]1C[N+]2(CCCCCCCCCNCC(O)c3ccc(O)c4[nH]c(=O)ccc34)CCC1CC2` (stereo not given in full), the inhibitory constant (Ki) in experiment [1] turned out to be 140 nM; in experiment [2] it was 123 nM. The concentration for a half-maximal effect (EC50) in experiment [3] came to 8.9 nM.

For `C[N+]1(CCCCCCCCCNC[C@H](O)c2ccc(O)c3[nH]c(=O)ccc23)[C@@H]2C[C@H](OC(=O)C(O)(c3cccs3)c3cccs3)C[C@@H]1[C@H]1O[C@H]12` (stereo not given in full), the inhibition constant Ki in experiment [1] was found to be 4.6 nM; in experiment [2], 36 nM. Further, the concentration for a half-maximal effect (EC50) in experiment [3] amounted to 0.9 nM.
